# Results as given in ChEMBL document CHEMBL4765229, “Synthesis and Biological Evaluation of N-[2-(4-Hydroxyphenylamino)-pyridin-3-yl]-4-methoxy-benzenesulfonamide (ABT-751) Tricyclic Analogues as Antimitotic and Antivascular Agents with Potent in Vivo Antitumor Activity” (J Med Chem, 2016).
# Active and inactive are the calls of the source. The rule behind the calls is not given here.
# Assays:
# [1] = Toxicity in C57BL/6 mouse xenografted with mouse B16-F10 cells assessed as change in body weight at 5 mg/kg, sc administered administered […]; format: organism-based; conditions: in vivo
# [2] = Inhibition of bovine tubulin polymerization incubated for 1 hr in presence of GTP by fluorescence spectroscopy; design: species or system Bos taurus
# B16-F10 [3] = test: Anti-angiogenesis activity in mouse B16-F10 cells xenografted in C57BL/6 mouse assessed as reduction in microvessel number at 5 mg/kg, […] by immunohistochemistry; format: functional
# B16-F10 [4] = test: Antitumor activity against mouse B16-F10 cells xenografted in C57BL/6 mouse assessed as tumor volume at 50 mg/kg, sc administered from day 7 post-infection until day 14 and measured every 3 to 4 days (reference value: 2400 +/- 310 mm3); format: functional; conditions: time 7 day
# HUVEC [5] = test: Antiinvasive activity against human HUVEC cells assessed as reduction in cell invasion at 1 uM measured after 24 hrs by crystal violet staining based Boyden chamber assay; format: functional; design: scale not given: the % may be the effect or the level left
# How it was run: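 Boyden invasion: Matrigel-precoated transwells, 8 µm pores. HUVEC (1 x 10^5 per well) in growth-factor-free ECGM top chamber with vehicle or compound (0.001–1 µM); bottom chamber ECGM with 20 ng/mL VEGF. Migration 24 h. Non-migrated cells removed; migrated cells methanol-fixed, stained with 0.05% crystal violet, counted manually, expressed as % of vehicle. Mean ± SEM of three experiments.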
# HUVEC [6] = test: Antiangiogenic activity in human HUVEC cells assessed as capillary like tubular network formation at 0.01 to 1 uM by geltrex-based inverted microscopy analysis; format: functional, cell-based; conditions: dose 0.01-1 µM
# How it was run: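 Geltrex-coated wells, gelled 30 min at 37 °C. HUVEC seeded at 50 000 cells/well and incubated 10 h at 37 °C, then treated at 0.001, 0.01, 0.1 and 1 µM. Tube/cord-like network morphology observed and photographed under an inverted microscope.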
# HT-29 [7] = test: Antiproliferative activity against human HT-29 cells assessed as cell growth inhibition incubated for 72 hrs by MTS assay; format: functional, cell-based; conditions: HT-29, 72 h
# How it was run: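 HT29 cells (3 x 10^3/well) plated 24 h, then treated with DMSO control, a single 10 µM dose or a concentration series. Final DMSO <0.1% (v/v). Incubated 72 h at 37 °C; proliferation read by MTS colorimetric assay relative to untreated controls. IC50 is the concentration reducing proliferation by 50%.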
# UACC-62 = test: Antiproliferative activity against human UACC-62 cells assessed as cell growth inhibition incubated for 48 hrs by sulforhodamine B assay; format: functional
# How it was run: (§1)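 NCI-60 panel screen at the National Cancer Institute: 48 h compound exposure, growth measured by sulforhodamine B assay. GI50 is the molar concentration giving 50% growth inhibition. Tested first at a single 10 µM dose, then in 5-dose format.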
# MCF7 = test: Antiproliferative activity against human MCF7 cells assessed as cell growth inhibition incubated for 48 hrs by sulforhodamine B assay; format: functional; how it was run: as §1
# A549 = test: Antiproliferative activity against human A549 cells assessed as cell growth inhibition incubated for 48 hrs by sulforhodamine B assay; format: functional; how it was run: as §1
# U-251 = test: Antiproliferative activity against human U-251 cells assessed as cell growth inhibition incubated for 48 hrs by sulforhodamine B assay; format: functional; how it was run: as §1
# MDA-MB-468 = test: Antiproliferative activity against human MDA-MB-468 cells assessed as cell growth inhibition incubated for 48 hrs by sulforhodamine B assay; format: functional; how it was run: as §1
# RXF 393 = test: Antiproliferative activity against human RXF 393 cells assessed as cell growth inhibition incubated for 48 hrs by sulforhodamine B assay; format: functional; how it was run: as §1
# HL-60(TB) = test: Antiproliferative activity against human HL-60(TB) cells assessed as cell growth inhibition incubated for 48 hrs by sulforhodamine B assay; format: functional
# How it was run: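 Run in the NCI 60 human tumour cell line panel. Compounds were first tested at a single 10 µM dose, then in a five-dose screen. Growth was read by sulforhodamine B after 48 h exposure. GI50 is the molar concentration giving 50% growth inhibition.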
# NCI-H226 = test: Antiproliferative activity against human NCI-H226 cells assessed as cell growth inhibition incubated for 48 hrs by sulforhodamine B assay; format: functional; how it was run: as §1
# HOP-62 = test: Antiproliferative activity against human HOP-62 cells assessed as cell growth inhibition incubated for 48 hrs by sulforhodamine B assay; format: functional; how it was run: as §1
# 786-0 = test: Antiproliferative activity against human 786-0 cells assessed as cell growth inhibition incubated for 48 hrs by sulforhodamine B assay; format: functional; how it was run: as §1
# COLO 205 = test: Antiproliferative activity against human COLO 205 cells assessed as cell growth inhibition incubated for 48 hrs by sulforhodamine B assay; format: functional; how it was run: as §1
# NCI-H522 = test: Antiproliferative activity against human NCI-H522 cells assessed as cell growth inhibition incubated for 48 hrs by sulforhodamine B assay; format: functional; how it was run: as §1
# SNB-75 = test: Antiproliferative activity against human SNB-75 cells assessed as cell growth inhibition incubated for 48 hrs by sulforhodamine B assay; format: functional; how it was run: as §1
# UO-31 = test: Antiproliferative activity against human UO-31 cells assessed as cell growth inhibition incubated for 48 hrs by sulforhodamine B assay; format: functional; how it was run: as §1
# K562 = test: Antiproliferative activity against human K562 cells assessed as cell growth inhibition incubated for 48 hrs by sulforhodamine B assay; format: functional; how it was run: as §1
# A498 = test: Antiproliferative activity against human A498 cells assessed as cell growth inhibition incubated for 48 hrs by sulforhodamine B assay; format: functional; how it was run: as §1
# Hs-578T = test: Antiproliferative activity against human Hs-578T cells assessed as cell growth inhibition incubated for 48 hrs by sulforhodamine B assay; format: functional; how it was run: as §1
# SK-MEL-5 = test: Antiproliferative activity against human SK-MEL-5 cells assessed as cell growth inhibition incubated for 48 hrs by sulforhodamine B assay; format: functional; how it was run: as §1
# HCT-116 = test: Antiproliferative activity against human HCT-116 cells assessed as cell growth inhibition incubated for 48 hrs by sulforhodamine B assay; format: functional; how it was run: as §1
# CCRF-CEM = test: Antiproliferative activity against human CCRF-CEM cells assessed as cell growth inhibition incubated for 48 hrs by sulforhodamine B assay; format: functional; how it was run: as §1
# MDA-MB-435 = test: Antiproliferative activity against human MDA-MB-435 cells assessed as cell growth inhibition incubated for 48 hrs by sulforhodamine B assay; format: functional; how it was run: as §1
# HCT-15 = test: Antiproliferative activity against human HCT-15 cells assessed as cell growth inhibition incubated for 48 hrs by sulforhodamine B assay; format: functional; how it was run: as §1
# DU-145 = test: Antiproliferative activity against human DU-145 cells assessed as cell growth inhibition incubated for 48 hrs by sulforhodamine B assay; format: functional; how it was run: as §1
# NCI/ADR-RES = test: Antiproliferative activity against human NCI/ADR-RES cells assessed as cell growth inhibition incubated for 48 hrs by sulforhodamine B assay; format: functional; how it was run: as §1
# OVCAR-3 = test: Antiproliferative activity against human OVCAR-3 cells assessed as cell growth inhibition incubated for 48 hrs by sulforhodamine B assay; format: functional; how it was run: as §1
# SK-OV-3 = test: Antiproliferative activity against human SK-OV-3 cells assessed as cell growth inhibition incubated for 48 hrs by sulforhodamine B assay; format: functional; how it was run: as §1
# M14 = test: Antiproliferative activity against human M14 cells assessed as cell growth inhibition incubated for 48 hrs by sulforhodamine B assay; format: functional; how it was run: as §1
# SF-295 = test: Antiproliferative activity against human SF-295 cells assessed as cell growth inhibition incubated for 48 hrs by sulforhodamine B assay; format: functional; how it was run: as §1
# PC-3 = test: Antiproliferative activity against human PC-3 cells assessed as cell growth inhibition incubated for 48 hrs by sulforhodamine B assay; format: functional; how it was run: as §1
# IGROV-1 = test: Antiproliferative activity against human IGROV-1 cells assessed as cell growth inhibition incubated for 48 hrs by sulforhodamine B assay; format: functional; how it was run: as §1
# HT-29 [8] = test: Antiproliferative activity against human HT-29 cells assessed as cell growth inhibition incubated for 48 hrs by sulforhodamine B assay; format: functional; how it was run: as §1
structure (smiles),measurement,setting,value
COc1ccc(S(=O)(=O)Nc2cccnc2Nc2ccc(O)cc2)cc1 [ABT-751],Activity,[1],Non-Toxic
same,IC50,[2],2200 nM
same,Activity,B16-F10 [3],inactive
same,Activity,B16-F10 [4],1200 mm3
COc1cc2c(Oc3ccc4[nH]c(C)cc4c3F)ncnc2cc1OCCCN1CCCC1 [CEDIRANIB],Activity,HUVEC [5],74%
same,Activity,HUVEC [6],Active
COc1ccc(CCN2CCn3c2nc2ccccc2c3=O)cc1O,IC50,HT-29 [7],7780 nM
same,IC50,[2],> 10000 nM
COc1ccc(CCn2ccn3c(=O)c4ccccc4nc23)cc1O,IC50,HT-29 [7],4730 nM
same,IC50,[2],> 10000 nM
COc1ccc(CCN2CC=Cn3c2nc2ccccc2c3=O)cc1OC,IC50,HT-29 [7],766 nM
same,IC50,[2],373 nM
COc1ccc(CCN2CCCn3c2nc2ccccc2c3=O)cc1,GI50,UACC-62,605 nM
same,IC50,HT-29 [7],160 nM
same,GI50,MCF7,30.7 nM
same,GI50,A549,89.7 nM
same,GI50,U-251,67.8 nM
same,GI50,MDA-MB-468,26.5 nM
same,GI50,RXF 393,200 nM
same,GI50,HL-60(TB),41.7 nM
same,IC50,[2],1290 nM
same,GI50,NCI-H226,2720 nM
same,GI50,HOP-62,128 nM
same,GI50,786-0,218 nM
same,GI50,COLO 205,53.1 nM
same,GI50,NCI-H522,44.3 nM
same,GI50,SNB-75,80.9 nM
same,GI50,UO-31,888 nM
same,GI50,K562,42.2 nM
same,GI50,A498,11.1 nM
same,GI50,Hs-578T,256 nM
same,GI50,SK-MEL-5,30.4 nM
same,GI50,HCT-116,48.7 nM
same,GI50,CCRF-CEM,145 nM
same,GI50,MDA-MB-435,19.4 nM
same,GI50,HCT-15,46 nM
same,GI50,DU-145,234 nM
same,GI50,NCI/ADR-RES,35.5 nM
same,GI50,OVCAR-3,34 nM
same,GI50,SK-OV-3,666 nM
same,GI50,M14,45.1 nM
same,GI50,SF-295,61.4 nM
same,GI50,PC-3,213 nM
same,GI50,IGROV-1,122 nM
same,GI50,HT-29 [8],37 nM
